Experimental data published in ChEMBL document CHEMBL3351626, “Discovery, structure-activity relationship studies, and anti-nociceptive effects of 1-phenyl-3,6,6-trimethyl-1,5,6,7-tetrahydro-4H-indazol-4-one as novel opioid receptor agonists” (Bioorg Med Chem, 2014).
One block for each compound: values may come before it. Active and inactive are the calls of the source. No cut-off for these calls is given here.

Assays:
Mu-type opioid receptor [1] = target: T1, Mu-type opioid receptor (Homo sapiens, UniProt P35372); type: functional, cell-based, CHO-K1
T1 sequence (P35372 whole entry): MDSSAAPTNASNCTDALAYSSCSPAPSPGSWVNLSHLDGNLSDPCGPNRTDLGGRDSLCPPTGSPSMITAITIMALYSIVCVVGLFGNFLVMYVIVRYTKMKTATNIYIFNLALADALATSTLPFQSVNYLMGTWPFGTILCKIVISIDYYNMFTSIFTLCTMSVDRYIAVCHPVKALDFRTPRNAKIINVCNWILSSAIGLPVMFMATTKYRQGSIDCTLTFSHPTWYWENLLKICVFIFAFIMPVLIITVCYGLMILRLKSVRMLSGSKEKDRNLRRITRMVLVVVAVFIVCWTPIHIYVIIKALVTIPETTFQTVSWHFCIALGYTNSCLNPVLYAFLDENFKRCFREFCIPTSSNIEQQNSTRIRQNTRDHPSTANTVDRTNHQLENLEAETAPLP

Mu-type opioid receptor [2] = target: Mu-type opioid receptor (Rattus norvegicus, UniProt P33535); test: Displacement of [3H]-naloxone from rat mu opioid receptor expressed in HEK cells after 60 mins; type: cell-based, HEK293
Chain of Mu-type opioid receptor (Rattus norvegicus, UniProt P33535) (P33535 whole entry): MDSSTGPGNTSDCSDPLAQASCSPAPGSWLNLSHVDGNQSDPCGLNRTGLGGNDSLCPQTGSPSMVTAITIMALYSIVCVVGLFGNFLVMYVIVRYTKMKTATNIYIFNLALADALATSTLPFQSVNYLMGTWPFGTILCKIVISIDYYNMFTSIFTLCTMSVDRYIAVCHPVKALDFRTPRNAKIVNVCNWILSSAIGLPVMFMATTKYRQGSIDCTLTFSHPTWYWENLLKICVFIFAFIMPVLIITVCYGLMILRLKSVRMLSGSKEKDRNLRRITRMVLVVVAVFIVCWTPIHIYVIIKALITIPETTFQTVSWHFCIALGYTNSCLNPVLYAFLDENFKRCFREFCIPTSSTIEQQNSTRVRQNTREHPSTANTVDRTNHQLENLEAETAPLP

Mu-type opioid receptor [3] = target: T1, Mu-type opioid receptor; test: Agonist activity at human mu opioid receptor expressed in HEK293 cells assessed as inhibition of forskolin-induced cAMP production after 30 mins by HTRF assay; type: functional, cell-based
[4] = target: Delta-type opioid receptor (Homo sapiens, UniProt P41143); test: Agonist activity at human delta opioid receptor expressed in HEK293 cells assessed as inhibition of forskolin-induced cAMP production after 30 mins by HTRF assay; type: functional, cell-based
Chain of Delta-type opioid receptor (P41143 whole entry): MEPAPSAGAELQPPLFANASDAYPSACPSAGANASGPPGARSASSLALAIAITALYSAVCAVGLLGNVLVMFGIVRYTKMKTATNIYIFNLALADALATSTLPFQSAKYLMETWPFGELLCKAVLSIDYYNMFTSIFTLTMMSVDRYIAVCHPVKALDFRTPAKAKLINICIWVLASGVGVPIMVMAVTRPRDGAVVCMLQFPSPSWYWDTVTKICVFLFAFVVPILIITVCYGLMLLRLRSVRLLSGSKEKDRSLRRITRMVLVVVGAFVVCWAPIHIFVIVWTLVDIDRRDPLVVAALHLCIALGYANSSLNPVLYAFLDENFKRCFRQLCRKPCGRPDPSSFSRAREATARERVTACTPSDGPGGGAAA

[5] = target: Kappa-type opioid receptor (Homo sapiens, UniProt P41145); test: Agonist activity at human kappa opioid receptor expressed in HEK293 cells assessed as inhibition of forskolin-induced cAMP production after 30 mins by HTRF assay; type: functional, cell-based
Chain of Kappa-type opioid receptor (P41145 whole entry): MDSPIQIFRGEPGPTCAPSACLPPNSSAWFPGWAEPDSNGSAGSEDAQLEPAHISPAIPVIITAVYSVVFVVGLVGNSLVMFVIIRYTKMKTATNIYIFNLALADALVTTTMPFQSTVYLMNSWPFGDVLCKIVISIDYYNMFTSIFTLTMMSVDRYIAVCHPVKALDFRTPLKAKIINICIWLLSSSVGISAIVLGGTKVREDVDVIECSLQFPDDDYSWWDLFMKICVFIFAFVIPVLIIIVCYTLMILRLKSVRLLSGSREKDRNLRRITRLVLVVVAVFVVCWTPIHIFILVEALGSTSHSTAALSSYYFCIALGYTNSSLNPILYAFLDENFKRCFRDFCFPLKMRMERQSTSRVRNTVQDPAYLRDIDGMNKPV
Procedure, shortened: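 HEK293 cells stably expressing the mu, delta or kappa opioid receptor, plus parental cells, at 2000 cells/well in DMEM. Compound in HBSS added with 1 µM forskolin and 100 µM IBMX for 30 min at room temperature. d2-cAMP and anti-cAMP antibody in lysis buffer then added. Read 2 h later: excitation 330 nm, emission 620 and 665 nm.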

Mus musculus [6] = test: Analgesic activity in iv dosed wild type B6 mouse assessed as basal tail-flick withdrawal latency; type: functional
Procedure, shortened: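 Tail-flick instrument nociception test in wild-type B6 mice. Basal latency measured first, then compound given iv (20, 18.4 or 25 mg/kg depending on compound). Latency read at 10, 20, 30, 40, 50 and 60 min after dosing, reported as test latency minus basal latency. AUC of the time-response curve calculated; ED50 by up-and-down method. n=6 per group.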

Mus musculus [7] = test: Analgesic activity in wild type B6 mouse assessed as basal tail-flick withdrawal latency at 18.4 mg/kg, iv injected with 10 mg/kg, sc naloxone 5 mins before compound dosing; type: functional, organism-based
Procedure, shortened: (§1)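 Wild-type B6 mice, n=6 per group. Basal tail-flick latency measured first. […] Latency read at 10, 20, 30, 40, 50 and 60 min after dosing. Test minus basal latency plotted against time and AUC calculated.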

Mu-type opioid receptor [8] = target: T1, Mu-type opioid receptor; test: Agonist activity at myc-tagged mu opioid receptor (unknown origin) expressed in AtT-20 cells assessed as induction of membrane potential hyperpolarization; type: cell-based, AtT20
Procedure, shortened: (§2)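 Mouse pituitary AtT-20 cells (endogenous GIRK1/GIRK2) electroporated with myc-MOR plasmid or vehicle and seeded. After 24 h, serum-starved 3 h, then loaded with blue membrane potential dye for 0.5 h at 25 °C. Vehicle or compound added and potassium conductance read as fluorescence over about 175 s.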

Mu-type opioid receptor [9] = target: T1, Mu-type opioid receptor; test: Agonist activity at myc-tagged mu opioid receptor (unknown origin) expressed in AtT-20 cells assessed as induction of membrane potential hyperpolarization in presence of 1 uM naloxone; type: cell-based; conditions: AtT20
Procedure, shortened: as §2

Mus musculus [10] = test: Analgesic activity in wild type B6 mouse assessed as basal tail-flick withdrawal latency at 20 mg/kg, iv injected with 10 mg/kg, sc naloxone 5 mins before compound dosing; type: functional, organism-based
Procedure, shortened: as §1

Mus musculus [11] = test: Analgesic activity in wild type B6 mouse assessed as basal tail-flick withdrawal latency at 25 mg/kg, iv injected with 10 mg/kg, sc naloxone 5 mins before compound dosing; type: functional, organism-based
Procedure, shortened: as §1

EC50 (Mu-type opioid receptor [1]): 0.37 µM
Ki (Mu-type opioid receptor [2]): 1.3 µM
SMILES: CC1(C)CC(=O)c2c(C3CC3)nn(-c3ccc(Cl)cc3Cl)c2C1

SMILES: CC1(C)CC(=O)c2c(C(F)(F)F)nn(-c3ccc(Cl)cc3Cl)c2C1
EC50 (Mu-type opioid receptor [1]): 1.54 µM

EC50 (Mu-type opioid receptor [1]): 2.28 µM
SMILES: Cc1nn(-c2ccccc2Cl)c2c1C(=O)CC(C)(C)C2

EC50 (Mu-type opioid receptor [1]): 9.91 µM
SMILES: Cc1nn(-c2ccc(Br)cc2)c2c1C(=O)CC(C)(C)C2

EC50 (Mu-type opioid receptor [1]): 0.37 µM
Ki (Mu-type opioid receptor [2]): > 100 µM
SMILES: Cc1cc(Cl)ccc1-n1nc(C)c2c1CC(C)(C)CC2=O

SMILES: Cc1nn(-c2ccc(Cl)cc2Br)c2c1C(=O)CC(C)(C)C2
EC50 (Mu-type opioid receptor [1]): 0.041 µM
Ki (Mu-type opioid receptor [2]): 0.61 µM
IC50 (Mu-type opioid receptor [3]): 3.3 µM
IC50 [4]: 3.38 µM
IC50 [5]: 0.57 µM
ED50 (Mus musculus [6]): 10.9 mg/kg
Activity (Mus musculus [7]): inactive
EC50 (Mu-type opioid receptor [8]): 0.1 µM
Activity (Mu-type opioid receptor [9]): inactive

EC50 (Mu-type opioid receptor [1]): > 100 µM
SMILES: Cc1nn(-c2cccc(Cl)c2)c2c1C(=O)CC(C)(C)C2

EC50 (Mu-type opioid receptor [1]): 30.2 µM
SMILES: CCOC(=O)c1ccccc1-n1nc(C)c2c1CC(C)(C)CC2=O

SMILES: Cc1nn(-c2ccc(Br)cc2Br)c2c1C(O)CC(C)(C)C2 (stereo not given)
EC50 (Mu-type opioid receptor [1]): 0.1 µM
Ki (Mu-type opioid receptor [2]): > 100 µM
IC50 (Mu-type opioid receptor [3]): 3.38 µM
IC50 [4]: > 100 µM
IC50 [5]: 1.1 µM

EC50 (Mu-type opioid receptor [1]): 4.72 µM
SMILES: Cc1ccccc1-n1nc(C)c2c1CC(C)(C)CC2=O

EC50 (Mu-type opioid receptor [1]): 10.3 µM
SMILES: Cc1nn(-c2ccc(F)cc2F)c2c1C(=O)CC(C)(C)C2

EC50 (Mu-type opioid receptor [1]): 10 µM
SMILES: COC(=O)c1ccc(-n2nc(C)c3c2CC(C)(C)CC3=O)cc1

EC50 (Mu-type opioid receptor [1]): > 100 µM
SMILES: Cc1n[nH]c2c1C(=O)CC(C)(C)C2

EC50 (Mu-type opioid receptor [1]): 13.6 µM
SMILES: Cc1nn(-c2ccc(Cl)cc2Cl)c2c1C(=O)CCC2

EC50 (Mu-type opioid receptor [1]): 13.6 µM
SMILES: Cc1nn(-c2ccc(Cl)cc2)c2c1C(=O)CC(C)(C)C2

SMILES: Cc1nn(-c2ccc(Br)cc2Br)c2c1C(=O)CC(C)(C)C2
EC50 (Mu-type opioid receptor [1]): 0.041 µM
Ki (Mu-type opioid receptor [2]): 0.47 µM
IC50 (Mu-type opioid receptor [3]): 0.73 µM
IC50 [4]: 1.69 µM
IC50 [5]: 0.41 µM
ED50 (Mus musculus [6]): 8.4 mg/kg
Activity (Mus musculus [10]): inactive
EC50 (Mu-type opioid receptor [8]): 5.49 µM
Activity (Mu-type opioid receptor [9]): inactive

EC50 (Mu-type opioid receptor [1]): 2.89 µM
SMILES: Cc1nn(-c2cc(Cl)ccc2Cl)c2c1C(=O)CC(C)(C)C2

EC50 (Mu-type opioid receptor [1]): > 100 µM
SMILES: Cc1nn(-c2ccccc2)c2c1C(=O)CC(C)(C)C2

EC50 (Mu-type opioid receptor [1]): 0.37 µM
Ki (Mu-type opioid receptor [2]): 3.93 µM
SMILES: Cc1ccc(-n2nc(C)c3c2CC(C)(C)CC3=O)c(C)c1

EC50 (Mu-type opioid receptor [1]): 8.9 µM
SMILES: Cc1cccc(-n2nc(C)c3c2CC(C)(C)CC3=O)c1C

EC50 (Mu-type opioid receptor [1]): 19 µM
SMILES: CCc1ccccc1-n1nc(C)c2c1CC(C)(C)CC2=O

EC50 (Mu-type opioid receptor [1]): 10 µM
SMILES: Cc1ccc(C)c(-n2nc(C)c3c2CC(C)(C)CC3=O)c1

EC50 (Mu-type opioid receptor [1]): 1.12 µM
SMILES: Cc1nn(-c2ccccc2Br)c2c1C(=O)CC(C)(C)C2

EC50 (Mu-type opioid receptor [1]): 0.15 µM
IC50 (Mu-type opioid receptor [3]): 7.89 µM
IC50 [4]: 10 µM
IC50 [5]: 2.65 µM
SMILES: Cc1nn(-c2ccc(Cl)cc2Cl)c2c1C(=O)CC(C)(C)C2

EC50 (Mu-type opioid receptor [1]): 18.4 µM
SMILES: COc1ccc(-n2nc(C)c3c2CC(C)(C)CC3=O)cc1

SMILES: Cc1ccc(-n2nc(C)c3c2CC(C)(C)CC3=O)c(Br)c1
EC50 (Mu-type opioid receptor [1]): 0.041 µM
Ki (Mu-type opioid receptor [2]): 0.74 µM
IC50 (Mu-type opioid receptor [3]): 6 µM
IC50 [4]: > 100 µM
IC50 [5]: 0.37 µM
ED50 (Mus musculus [6]): 26.6 mg/kg
Activity (Mus musculus [11]): inactive
EC50 (Mu-type opioid receptor [8]): 0.2 µM
Activity (Mu-type opioid receptor [9]): inactive
